The source of these data is ChEMBL document CHEMBL5154683, “A 5-FU Precursor Designed to Evade Anabolic and Catabolic Drug Pathways and Activated by Pd Chemistry In Vitro and In Vivo” (J Med Chem, 2022).

The subject of one data set is BXPC-3. The experiment in a line: Antiproliferative activity against human BxPC-3 cells assessed as reduction in cell viability measured after 5 days by PrestoBlue reagent based assay. The class given is functional. The settings on record: BXPC-3, 120 h. Summed up: (§1)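 Cells in 10% FBS, 2 mM L-glutamine media at 37 °C, 5% CO₂ (HCT116 in McCoy's 5A, BxPC-3 in RPMI). Seeded at 3000 (HCT116) or 2500 (BxPC-3) cells/well and grown 48 h. Medium then replaced with drug-containing medium, 0.1% DMSO, for 5 d. PrestoBlue 10% v/v added for 1 h, fluorescence read ex 540/em 590 nm. Normalised to DMSO-only wells; sigmoidal variable-slope fit; n = 3.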

The nature of data set [1]: Prodrug conversion in human liver S9 fraction assessed as DH5FU metabolite formation at 1.6 mM incubated for 1 hr in presence of NADPH by 19F-NMR based analysis. To be noted: s9, 1 h, 1600 µM. Type of data set: ADME, subcellular. A digest of the protocol:
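Compound added as 150 mM stock in DMSO-d₆, preincubated 5 min at 37 °C with enzyme mixture, then NADPH added (1 mM) and incubated 1 h at 37 °C, 600 rpm; controls without NADPH and without enzymes. Stopped with EtOAc, dried under N₂, redissolved in DMSO-d₆, DH5FU detected by ¹⁹F NMR vs authentic sample.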

Data set [2] concerns HCT-116. In words: Antiproliferative activity against human HCT-116 cells assessed as reduction in cell viability measured after 5 days by PrestoBlue reagent based assay. Type of data set: functional. The settings on record: HCT-116, 120 h. Summed up: as §1
Data set [3] has as its system HCT-116. In words: Antiproliferative activity against human HCT-116 cells assessed as reduction in cell viability at 100 uM incubated for 5 days in presence of Pd-resins at 0.8 mg/ml by PrestoBlue dye based assay relative to control. Type of data set: functional. The settings on record: time 5 day. A digest of the protocol:
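HCT116 seeded at 750 cells/well and grown 48 h. Medium then replaced with fresh medium with or without Pd resins (20–160 μg per well; 0.2–1.4 mg/mL). Compound added as 5 μL of a 2 mM stock in 2% DMSO/medium, incubated 5 d. PrestoBlue fluorescence read; values normalised to untreated cells within each resin dilution.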

What is called EC50 is the midpoint of the concentration-response curve. For `O=c1[nH]cc(F)c(=O)[nH]1` [FLUOROURACIL], the EC50 is 140 nM with BXPC-3 and 500 nM with HCT-116 [2]. In data set [1], the Drug metabolism result is “Metabolite_Detected”.
With `C#CCn1cc(F)c(=O)[nH]c1=O`, in data set [1], the Drug metabolism result is “Metabolite_Detected”. Besides, in the data set on HCT-116 [3], the Activity is 14%.
